The values that follow come from ChEMBL document CHEMBL2177052, “Rapid and efficient synthesis of a novel series of substituted aminobenzosuberone derivatives as potent, selective, non-peptidic neutral aminopeptidase inhibitors” (Bioorg Med Chem, 2012).

As usually defined, the Ki is the equilibrium dissociation constant of an inhibitor or competing ligand from its target.

Assay [1] has as its target T1, Cytosol aminopeptidase (Bos taurus, UniProt P00727).
T1 sequence (P00727 whole entry): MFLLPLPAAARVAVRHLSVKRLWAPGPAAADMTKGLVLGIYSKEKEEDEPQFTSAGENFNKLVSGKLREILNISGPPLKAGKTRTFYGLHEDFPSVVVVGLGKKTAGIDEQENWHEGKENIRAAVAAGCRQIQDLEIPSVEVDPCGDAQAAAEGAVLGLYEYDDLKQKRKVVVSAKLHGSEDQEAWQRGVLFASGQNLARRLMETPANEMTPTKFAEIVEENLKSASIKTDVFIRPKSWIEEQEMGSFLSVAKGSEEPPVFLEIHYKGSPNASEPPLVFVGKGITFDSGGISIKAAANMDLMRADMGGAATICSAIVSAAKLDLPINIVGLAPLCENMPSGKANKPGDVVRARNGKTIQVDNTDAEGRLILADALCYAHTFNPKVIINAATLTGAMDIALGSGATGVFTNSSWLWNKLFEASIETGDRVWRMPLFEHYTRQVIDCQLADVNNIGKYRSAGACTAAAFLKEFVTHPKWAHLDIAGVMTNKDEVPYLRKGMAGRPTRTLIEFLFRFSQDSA
The experiment in a line: Competitive inhibition of bovine LAPc using L-leucine-p-nitroanilide as substrate by spectrophotometric analysis. An outline of the steps: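 Cytosolic leucine aminopeptidase from bovine kidney, 20 Units per assay, in 0.1 M Tris–HCl pH 8.0 with 0.1 mM ZnCl2, 5 mM MnCl2 and 1 M KCl. Km for L-leucine-p-nitroanilide 2 mM. Reaction started by adding enzyme to 1 ml medium at 30 °C. p-Nitroanilide release followed continuously at 405 nm (ε = 10,800 M-1 cm-1) for initial velocities. Ki taken from Dixon plots.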

Assay [2] has as its target T2, Leukotriene A-4 hydrolase (Homo sapiens, UniProt P09960).
T2 sequence (P09960 whole entry): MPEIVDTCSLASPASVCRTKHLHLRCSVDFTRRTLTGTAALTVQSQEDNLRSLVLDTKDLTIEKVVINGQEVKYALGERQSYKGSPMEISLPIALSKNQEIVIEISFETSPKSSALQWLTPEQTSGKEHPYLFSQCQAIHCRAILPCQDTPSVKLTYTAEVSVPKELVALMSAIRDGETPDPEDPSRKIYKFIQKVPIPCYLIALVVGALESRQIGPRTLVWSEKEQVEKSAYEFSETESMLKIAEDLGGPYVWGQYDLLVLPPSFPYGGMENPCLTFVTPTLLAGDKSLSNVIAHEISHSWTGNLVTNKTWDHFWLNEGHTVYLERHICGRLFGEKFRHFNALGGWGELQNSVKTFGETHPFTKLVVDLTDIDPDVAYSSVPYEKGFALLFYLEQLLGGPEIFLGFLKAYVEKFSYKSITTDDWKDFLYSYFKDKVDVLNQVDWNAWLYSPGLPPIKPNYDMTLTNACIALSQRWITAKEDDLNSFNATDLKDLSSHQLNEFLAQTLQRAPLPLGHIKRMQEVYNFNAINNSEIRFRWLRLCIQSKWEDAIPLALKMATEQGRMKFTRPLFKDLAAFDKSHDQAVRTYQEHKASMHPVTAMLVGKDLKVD
The experiment in a line: Competitive inhibition of human recombinant LTA4H using alanine-p-nitroanilide as substrate by spectrophotometric analysis. An outline of the steps: (§1)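 Human LTA4H, 5 µg per assay, in 10 mM Tris–HCl pH 7.5 with 0.1 mM KCl. Alanine-p-nitroanilide used as substrate (Km 2 mM). Enzyme added last to start the 1 ml reaction at 30 °C. Release of p-nitroanilide followed continuously at 405 nm for initial rates. Ki from Dixon plots assuming rapid-equilibrium kinetics.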

The target in assay [3] is T3, Aminopeptidase N (Sus scrofa, UniProt P15145).
T3 sequence (P15145 whole entry): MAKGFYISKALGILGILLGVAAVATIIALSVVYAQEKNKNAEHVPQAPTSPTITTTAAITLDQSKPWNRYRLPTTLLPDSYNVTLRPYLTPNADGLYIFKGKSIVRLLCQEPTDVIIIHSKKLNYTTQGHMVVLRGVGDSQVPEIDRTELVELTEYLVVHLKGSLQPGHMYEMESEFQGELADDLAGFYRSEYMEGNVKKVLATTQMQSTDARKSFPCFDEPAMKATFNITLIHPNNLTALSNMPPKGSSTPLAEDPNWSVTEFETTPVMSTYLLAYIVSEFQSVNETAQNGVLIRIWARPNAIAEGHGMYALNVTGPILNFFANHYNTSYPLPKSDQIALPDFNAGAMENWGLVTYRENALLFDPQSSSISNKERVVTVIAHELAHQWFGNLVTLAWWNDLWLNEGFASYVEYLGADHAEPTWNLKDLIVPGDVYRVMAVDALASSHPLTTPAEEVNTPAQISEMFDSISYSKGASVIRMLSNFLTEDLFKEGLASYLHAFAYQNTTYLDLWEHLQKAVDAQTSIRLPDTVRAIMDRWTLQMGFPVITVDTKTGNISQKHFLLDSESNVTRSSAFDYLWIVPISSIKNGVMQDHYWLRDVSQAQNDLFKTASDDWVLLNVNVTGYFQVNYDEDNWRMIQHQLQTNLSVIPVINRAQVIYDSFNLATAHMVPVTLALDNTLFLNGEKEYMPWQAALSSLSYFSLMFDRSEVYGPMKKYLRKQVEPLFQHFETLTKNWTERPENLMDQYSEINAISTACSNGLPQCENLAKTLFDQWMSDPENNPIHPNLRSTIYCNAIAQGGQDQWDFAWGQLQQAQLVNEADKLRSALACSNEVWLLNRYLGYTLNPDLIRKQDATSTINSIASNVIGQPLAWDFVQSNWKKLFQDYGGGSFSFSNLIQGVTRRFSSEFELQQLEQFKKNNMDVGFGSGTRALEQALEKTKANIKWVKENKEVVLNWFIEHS
The experiment in a line: Competitive inhibition of pig APN using L-leucine-p-nitroanilide as substrate by Dixon-plot analysis.

For assay [4], the target named is T3, Aminopeptidase N. The assay is described as follows: Competitive inhibition of pig APN using L-leucine-p-nitroanilide as substrate by spectrophotometric analysis. Put shortly: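 Porcine kidney aminopeptidase-N, 1 mUnit per assay, in 0.02 M Tris–HCl pH 7.5 at 30 °C. L-Leucine-p-nitroanilide substrate, Km 0.2 mM. Enzyme addition starts the reaction. Continuous 405 nm read of p-nitroanilide release. Ki from Dixon plots for rapid-equilibrium inhibitors. For slow-binding inhibitors, progress curves were run with 3 nM enzyme and substrate at Km, steady state reached after 1.5 h, and Ki taken from Morrison plots.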

In assay [5] the target is T1, Cytosol aminopeptidase. The experiment in a line: Competitive inhibition of bovine LAPc using L-leucine-p-nitroanilide as substrate by Dixon-plot analysis.
Assay [6] addresses T2, Leukotriene A-4 hydrolase. The assay is described as follows: Competitive inhibition of human recombinant LTA4H using alanine-p-nitroanilide as substrate by Dixon-plot analysis. Put shortly: as §1
Assay [7] concerns the target Aminopeptidase N (Homo sapiens, UniProt P15144).

Some results are limits rather than exact numbers.

Aminopeptidase N (Homo sapiens, UniProt P15144), sequence (P15144 whole entry): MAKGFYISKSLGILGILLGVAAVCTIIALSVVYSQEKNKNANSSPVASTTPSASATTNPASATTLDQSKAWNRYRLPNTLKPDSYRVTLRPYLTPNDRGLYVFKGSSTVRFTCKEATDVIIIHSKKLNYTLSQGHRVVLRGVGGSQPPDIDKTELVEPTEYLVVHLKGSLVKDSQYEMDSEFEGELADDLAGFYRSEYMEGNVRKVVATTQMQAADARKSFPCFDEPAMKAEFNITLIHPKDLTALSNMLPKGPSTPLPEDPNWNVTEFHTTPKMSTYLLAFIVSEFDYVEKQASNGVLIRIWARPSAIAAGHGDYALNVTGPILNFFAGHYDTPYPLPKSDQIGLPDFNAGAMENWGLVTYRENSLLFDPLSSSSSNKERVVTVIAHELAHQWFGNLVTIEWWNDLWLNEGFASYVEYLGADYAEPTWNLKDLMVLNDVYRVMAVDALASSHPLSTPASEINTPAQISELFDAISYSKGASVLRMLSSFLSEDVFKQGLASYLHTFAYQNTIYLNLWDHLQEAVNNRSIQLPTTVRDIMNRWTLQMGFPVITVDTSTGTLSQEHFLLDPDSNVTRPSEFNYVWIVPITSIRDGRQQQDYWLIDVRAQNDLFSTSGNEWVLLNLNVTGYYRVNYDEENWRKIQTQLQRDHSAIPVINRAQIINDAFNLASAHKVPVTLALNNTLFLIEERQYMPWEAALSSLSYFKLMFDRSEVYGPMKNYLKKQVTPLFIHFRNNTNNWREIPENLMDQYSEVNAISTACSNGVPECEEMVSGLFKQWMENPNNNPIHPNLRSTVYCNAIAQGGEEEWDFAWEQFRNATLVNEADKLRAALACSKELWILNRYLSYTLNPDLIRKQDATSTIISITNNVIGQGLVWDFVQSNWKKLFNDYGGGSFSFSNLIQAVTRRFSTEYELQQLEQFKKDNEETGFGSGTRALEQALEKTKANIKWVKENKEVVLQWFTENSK

Regarding `N[C@H]1CCc2ccccc2[C@@H](CCc2ccccc2)C1=O` (racemic), the Ki at Cytosol aminopeptidase [1] is greater than 100 µM; in assay [2] it was greater than 100 µM; at Aminopeptidase N [3], 22 µM.

Turning to `N[C@H]1CCc2ccccc2[C@H](SCc2ccccc2)C1=O` (racemic), the Ki in assay [2] was greater than 100 µM; on Aminopeptidase N [4], 83 nM; on Cytosol aminopeptidase [5] it was 40 µM.

Consider `N[C@H]1CCc2ccccc2[C@H](CCc2ccccc2)C1=O` (racemic), for which the Ki was 470 µM in assay [6] and 88 µM on Aminopeptidase N [3].

As for `N[C@H]1CCc2ccccc2[C@@H](Cc2ccccc2)C1=O` (racemic), the Ki at Cytosol aminopeptidase [1] was greater than 100 µM; in assay [2], greater than 100 µM; at Aminopeptidase N [3], 13 µM.

In the case of `N[C@H]1CCc2ccccc2[C@@H](Sc2ccccc2)C1=O` (racemic), the Ki was greater than 100 µM at Cytosol aminopeptidase [1], greater than 100 µM in assay [2] and 60 nM at Aminopeptidase N [4].

For the compound `N[C@H]1CCc2ccccc2[C@H](Sc2ccccc2)C1=O` (racemic), the Ki on Cytosol aminopeptidase [1] is greater than 100 µM; in assay [2] it was greater than 100 µM; on Aminopeptidase N [4], 60 nM.

As to `N[C@H]1CCc2ccccc2[C@@H](CCCc2ccccc2)C1=O` (racemic), the Ki is greater than 100 µM on Cytosol aminopeptidase [1], greater than 100 µM in assay [2] and 12 µM at Aminopeptidase N [3].

For the compound `N[C@H]1CCc2ccccc2[C@H](F)C1=O` (racemic), the values for the Ki (at Cytosol aminopeptidase [1]; in assay [2]; on Aminopeptidase N [3]) were greater than 1000 µM, greater than 1000 µM and 0.3 µM, respectively.

On to `N[C@H]1CCc2ccccc2CC1=O`, for which the Ki is greater than 1000 µM at Cytosol aminopeptidase [1], greater than 1000 µM in assay [2], 1 µM at Aminopeptidase N [3] and 1000 nM at Aminopeptidase N [7].

Regarding `N[C@H]1CCc2ccccc2/C(=C/c2ccccc2)C1=O`, the Ki in assay [6] is 380 µM; on Aminopeptidase N [3], 80 µM.

`NC1Cc2ccccc2CC1=O` (stereo not given): the Ki on Cytosol aminopeptidase [1] is greater than 1000 µM.
